Assay results gathered from unrelated publications.
Each line is one published result; the experiments were not run side by side.
Organism: Clostridioides difficile
Read-out: microbial growth

SMILES	method	strain	time	MIC
O=C(O)Cc1ccc(Oc2ccc(-c3noc(-c4ccc(O)cc4)n3)cc2)cc1	broth dilution	–	48 h	50 µg/mL
N#Cc1ccc(Oc2ccc(-c3noc(-c4ccc(O)cc4)n3)cc2)cc1	broth dilution	ATCC43255	48 h	8 to 128 µg/mL
Cl.NCCCc1ccc(Oc2ccc(-c3noc(-c4ccc(O)cc4)n3)cc2)cc1	broth dilution	–	48 h	2 µg/mL
Cc1ncc([N+](=O)[O-])n1CCO	broth dilution	630	–	> 0.5 µg/mL
O=C(NCc1nc(-c2ccc(Br)cc2)c[nH]1)[C@H]1CSC(c2ccccn2)=N1	broth dilution	R20291	24 h	> 50 µg/mL
Oc1cc(-c2nc(-c3ccc(Oc4ccc(C(F)(F)F)cc4)cc3)no2)cc(F)c1O	broth dilution	ATCC43255	48 h	128 µg/mL
O=C(Nc1ncc([N+](=O)[O-])s1)C1CCCCC1	agar dilution	VPI10463	18 h	5.9 µM
O=C(NCc1nc(-c2ccc(Br)cc2)c[nH]1)Nc1nc2ccc(OC(F)(F)F)cc2s1	broth dilution	R20291	24 h	12.5 to 25 µg/mL
COCCNc1ccc(-c2nc(-c3ccc(Oc4ccccc4)cc3)no2)cc1	broth dilution	–	48 h	8 µg/mL
Oc1ccc(Oc2ccc(-c3noc(-c4ccc(O)cc4)n3)cc2)cc1	broth dilution	ATCC43255	48 h	8 to 128 µg/mL
